Reference: article PMC12334608 (Nature Communications, 2025)
Positions count from the first letter of the chain named.

Assays:
ACOX-1.1(H396G) = assay: Enzyme-coupled kinetic assay, ACOX-1.1; type: biochemical, C. elegans; conditions: 10 μM FAD, various ATP
Method in brief: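 Coupled H2O2 assay on a plate reader using the mutant enzyme (250 nM final). […] Peroxide was coupled through 4-aminoantipyrine (0.82 mM final), phenol (10.6 mM final) and peroxidase, read at 500 nm. Substrate was 25 µM lauroyl-CoA in 50 mM Tris-HCl pH 7.5, 150 mM NaCl, 10 mM MgCl2. Initial rate was taken over a 30 s window at 25–26 °C.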

ACOX-1.1(K391N) = target: T1, ACOX-1.1(K391N) (Caenorhabditis elegans, UniProt O62140, K391N); assay: Enzyme-coupled kinetic assay, ACOX-1.1; type: biochemical, C. elegans
T1 sequence (O62140 1-674 K391N): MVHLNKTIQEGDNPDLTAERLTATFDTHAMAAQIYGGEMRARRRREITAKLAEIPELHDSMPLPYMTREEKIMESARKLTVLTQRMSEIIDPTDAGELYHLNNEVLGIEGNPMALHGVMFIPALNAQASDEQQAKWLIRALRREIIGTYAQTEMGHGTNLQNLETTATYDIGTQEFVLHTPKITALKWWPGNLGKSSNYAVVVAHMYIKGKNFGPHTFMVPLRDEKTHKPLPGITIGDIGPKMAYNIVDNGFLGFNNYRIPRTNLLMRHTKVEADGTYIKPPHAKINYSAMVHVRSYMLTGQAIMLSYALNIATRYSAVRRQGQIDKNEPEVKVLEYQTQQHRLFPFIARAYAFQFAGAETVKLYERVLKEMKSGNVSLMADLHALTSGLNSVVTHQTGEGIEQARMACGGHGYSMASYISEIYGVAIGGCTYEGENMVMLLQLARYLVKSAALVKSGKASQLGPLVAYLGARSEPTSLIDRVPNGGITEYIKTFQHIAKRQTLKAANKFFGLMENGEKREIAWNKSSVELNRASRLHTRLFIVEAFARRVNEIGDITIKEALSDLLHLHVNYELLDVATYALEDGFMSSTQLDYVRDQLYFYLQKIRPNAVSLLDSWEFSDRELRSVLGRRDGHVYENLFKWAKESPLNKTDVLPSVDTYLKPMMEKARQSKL

ACOX-1.1(R295Q) = target: T2, ACOX-1.1(R295Q) (Caenorhabditis elegans, UniProt O62140, R295Q); assay: Enzyme-coupled kinetic assay, ACOX-1.1; type: biochemical, C. elegans
T2 sequence (O62140 1-674 R295Q): T1 sequence (O62140 1-674 K391N) with R295Q, N391K

ACOX-1.1 = target: T3, ACOX-1.1 (Caenorhabditis elegans, UniProt O62140); assay: ATP hydrolysis by HPLC; type: biochemical, C. elegans; conditions: 1 h incubation
T3 sequence (O62140 1-674): T1 sequence (O62140 1-674 K391N) with N391K

[1] = target: aspartate transcarbamoylase; conditions: read-out: KD of the high-affinity ATP site; ATP-activated aspartate transcarbamoylase; cited from earlier work

response of enzyme activity to ATP (ACOX-1.1(H396G)): do not respond to ATP
response of enzyme activity to ATP (ACOX-1.1(K391N)): did not respond to ATP
response of enzyme activity to ATP (ACOX-1.1(R295Q)): do not respond to ATP
hydrolysis of ATP by ACOX-1.1 (ACOX-1.1): not hydrolyzed by ACOX-1.1
Compound: Nc1ncnc2c1ncn2[C@@H]1O[C@H](COP(=O)(O)OP(=O)(O)OP(=O)(O)O)[C@@H](O)[C@H]1O [ATP]
Kd [1]: 100 to 200 µM
